Each block holds one compound with its values, some of them ahead of it. Residues, ends and D or L forms follow the SMILES beside them.
Legend:
LGN TPR repeats = biological target: T1, LGN TPR repeats (Mus musculus, UniProt Q8VDU0); conditions: fit of the LGN TPR0-7/NuMA fluorescence polarization binding curve; Fig. 2C
T1 sequence (Q8VDU0 22-357): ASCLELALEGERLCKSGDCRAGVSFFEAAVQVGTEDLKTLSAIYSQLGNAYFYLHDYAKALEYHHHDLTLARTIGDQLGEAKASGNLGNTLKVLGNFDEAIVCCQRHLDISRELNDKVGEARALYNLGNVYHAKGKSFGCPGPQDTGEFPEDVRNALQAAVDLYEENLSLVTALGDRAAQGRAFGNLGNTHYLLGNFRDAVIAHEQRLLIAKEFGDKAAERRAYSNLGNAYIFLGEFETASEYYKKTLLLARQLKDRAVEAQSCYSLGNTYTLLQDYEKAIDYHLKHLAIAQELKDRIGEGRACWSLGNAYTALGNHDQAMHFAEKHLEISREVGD
How it was run: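 Fluorescence polarization at 25 °C using a fluorimeter with an automated polarizer. A FITC-labeled human NuMA peptide (~1 μM) was titrated with mouse LGN TPR0-7 in 50 mM Tris pH 8.0, 100 mM NaCl, 1 mM DTT, 1 mM EDTA. The LGN fragment was expressed from a modified pET32a vector in E. coli BL21(DE3) at 16°C and purified by Ni2+-NTA then size-exclusion chromatography.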

[1] = biological target: FITC-labeled NuMA peptide (aa 1886-1912) (human) (UniProt Q14980); assay: fluorescence polarisation + ITC
[2] = biological target: mInsc22 (aa 19-40), peptide of the fluorescence assays (mouse); assay: fluorescence polarisation
[3] = biological target: NuMA_C (1898-1912) (human) (UniProt Q14980); assay: fluorescence polarisation
[4] = biological target: NuMA_N (1885-1898) (human) (UniProt Q14980); assay: fluorescence polarisation
Mud peptide (Drosophila) = assay: fluorescence polarisation
[5] = biological target: mInsc38 (aa 20-57) (mouse); assay: fluorescence polarisation

- Hill coefficient of LGN/NuMA binding curve (LGN TPR repeats): ~2.0
Compound: CC[C@H](C)[C@H](NC(=O)[C@H](CCCNC(=N)N)NC(=O)[C@H](CC(N)=O)NC(=O)[C@H](Cc1c[nH]c2ccccc12)NC(=O)[C@H](CC(=O)O)NC(=O)[C@H](CC(=O)O)NC(=O)[C@H](CC(C)C)NC(=O)[C@H](CCC(N)=O)NC(=O)[C@H](CCC(=O)O)NC(=O)[C@@H]1CCCN1C(=O)[C@H](CCC(=O)O)NC(=O)[C@H](CC(=O)O)NC(=O)[C@H](CCC(N)=O)NC(=O)[C@H](CS)NC(=O)[C@@H](NC(=O)CNC(=O)[C@H](CCSC)NC(=O)[C@H](Cc1ccc(O)cc1)NC(=O)[C@H](Cc1ccccc1)NC(=O)[C@H](CO)NC(=O)[C@@H](N)CC(N)=O)[C@@H](C)O)C(=O)N[C@@H](C)C(=O)N[C@@H](CCC(=O)O)C(=O)N[C@@H](CC(C)C)C(=O)N[C@@H](CCC(N)=O)C(=O)N[C@@H](CCC(N)=O)C(=O)N[C@@H](CCCNC(=N)N)C(=O)O [NuMA] (H-NSFYMGTCQDEPEQLDDWNRIAELQQR-OH; N-terminus and C-terminus assumed)

- fold decrease in binding affinity (against LGN TPR0-7) [2]: 10 fold
Compound: LGN TPR4-7 (aa 191-350) (domain or fragment)

Continued, compound first:

Compound: LGN (aa 15-479) (domain or fragment)
- Kd [1]: 60 nM

Compound: LGN (aa 27-350) (domain or fragment)
- fold decrease in NuMA binding (against the longer LGN fragments) [1]: 200 fold

Compound: LGN(15-350) (domain or fragment)
- Kd [3]: 67100 nM
- Kd [4]: 31700 nM
- Kd (Mud peptide (Drosophila)): 230 nM
- Kd [5]: 47 nM

— paper PMC3158460 (Molecular cell, 2011)
